Assay outcomes (PubChem)
Hits are enriched below; roughly 1.7% of the tested compounds scored in any of these assays.
DNMT1 inh = blocks human DNA methyltransferase DNMT1; P26358; DNMT1 molecular beacon, Hinp1I cleavage, fluorescence; inhibition (reported as % activation of signal), % at 10 µM; 360,000 tested, 0.83% active; AID 588458; in the data active = inhibition above about 50%
Target sequence (P26358 504-1616 limits assumed): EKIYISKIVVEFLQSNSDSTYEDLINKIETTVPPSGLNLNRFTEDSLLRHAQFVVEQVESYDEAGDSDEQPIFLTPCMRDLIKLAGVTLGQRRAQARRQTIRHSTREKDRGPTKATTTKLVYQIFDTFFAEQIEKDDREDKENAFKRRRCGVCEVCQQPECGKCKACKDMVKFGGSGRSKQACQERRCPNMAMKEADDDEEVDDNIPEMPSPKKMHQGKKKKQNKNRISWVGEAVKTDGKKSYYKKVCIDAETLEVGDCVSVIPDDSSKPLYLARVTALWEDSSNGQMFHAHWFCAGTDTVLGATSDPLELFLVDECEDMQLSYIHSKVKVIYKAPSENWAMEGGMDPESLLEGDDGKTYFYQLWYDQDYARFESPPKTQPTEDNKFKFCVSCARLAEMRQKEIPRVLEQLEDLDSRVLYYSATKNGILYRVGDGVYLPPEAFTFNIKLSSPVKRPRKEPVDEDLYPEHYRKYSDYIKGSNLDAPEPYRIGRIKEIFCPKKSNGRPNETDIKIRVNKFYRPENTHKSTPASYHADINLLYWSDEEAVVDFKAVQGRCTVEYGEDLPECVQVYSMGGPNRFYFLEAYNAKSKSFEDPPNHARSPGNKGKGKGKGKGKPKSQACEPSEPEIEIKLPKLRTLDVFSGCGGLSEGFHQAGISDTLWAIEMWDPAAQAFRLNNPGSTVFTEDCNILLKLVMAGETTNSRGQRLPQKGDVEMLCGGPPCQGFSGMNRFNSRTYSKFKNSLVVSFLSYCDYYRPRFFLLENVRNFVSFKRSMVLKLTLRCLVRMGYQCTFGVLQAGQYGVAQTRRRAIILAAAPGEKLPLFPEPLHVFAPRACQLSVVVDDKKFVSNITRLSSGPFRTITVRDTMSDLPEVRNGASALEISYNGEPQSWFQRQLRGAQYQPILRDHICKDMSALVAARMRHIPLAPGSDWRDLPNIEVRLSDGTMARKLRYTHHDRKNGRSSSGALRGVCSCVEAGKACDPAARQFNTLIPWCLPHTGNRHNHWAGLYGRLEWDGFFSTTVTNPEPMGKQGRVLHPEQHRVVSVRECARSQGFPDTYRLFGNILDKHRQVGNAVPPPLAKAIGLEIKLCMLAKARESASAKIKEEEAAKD
SUMO1-SIM PPI = alters human SUMO1 binding to SIM partners; SUMO1 binding to a labelled peptide, TR-FRET, 1 h; inhibition, % at 20 µM; 360,000 tested, 0.33% active; in the data active = inhibition above about 37%
STEP block = blocks human striatal-enriched tyrosine phosphatase; P54829; inhibition, % at 20 µM; 360,000 tested, 0.25% active; recombinant STEP, OMFP fluorogenic substrate, fluorescence;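 active = inhibition at 20 µM, scaled per plate between control wells, above about 37%, limit read from the data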;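 note: 0% = DMSO with enzyme and substrate and 100% = substrate only without enzyme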
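Test system: STEP tyrosine phosphatase / Reagent: OMFP at 25 µM / Doses: 20 µM, 1% DMSO / Read-out: percent inhibition scaled to no-enzyme and uninhibited-enzyme controls, plate-pattern corrected / Detection: FITC-channel fluorescence of OMFP product / Medium: Bis-Tris buffer pH 6.0, 2.5 mM DTT, 0.005% Tween 20 / Schedule: 20 min at room temperature, dark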
Scp-1 inhibitor = Scp-1 (human) phosphatase inhibition | Q9GZU7 | 340,000 tested, 0.88% active | Recombinant Scp1, phosphopeptide, malachite green phosphate absorbance | inhibition, % at 20 µM;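 active = inhibition above about 50% at 20 µM, limit read from the data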;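 note: plate controls were DMSO wells with enzyme for no effect and wells lacking enzyme for full effect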
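Material – SCP-1 phosphatase catalytic domain, residues 76-261 · Buffer or medium – Acidic Tris acetate buffer with magnesium and detergent · Also added – Phospho 17-mer peptide substrate · Compound – single 20 µM dose, 1% DMSO · Times – 45 min room-temperature reaction, 5 min colour, 30 min stabiliser · Technique – Phosphate-binding colour reagent, absorbance read at 630 nm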
LMPTP block = blocks human LMPTP phosphatase | recombinant LMPTP-A, OMFP fluorogenic substrate, fluorescence intensity | inhibition, % at 20 µM | 360,000 tested, 0.22% active | P24666;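 active = compounds that cut the enzyme signal by at least half of the control window in the single-dose screen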;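 note: plate controls were DMSO wells with enzyme plus substrate for no effect and substrate without enzyme for full effect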
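Test system: LMPTP-A, protein tyrosine phosphatase of low molecular weight; Input: 0.625 nM enzyme; Incubation: 50 min dark incubation at room temperature; Signal: endpoint fluorescence intensity from OMFP dephosphorylation; Read-out basis: % inhibition versus control wells.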
Scp-1 conf = Scp-1 (human) inhibition, single-dose confirmed; shares compounds with Scp-1 inhibitor; recombinant SCP-1 catalytic domain, phosphate release, malachite green absorbance; inhibition, % at 20 µM; 2,500 tested, 61% active;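 note: plate controls were DMSO with enzyme for no effect and buffer wells lacking enzyme for full effect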
Scp-1 MG ctr = colorimetric interference in Scp-1 counter-screen; shares compounds with Scp-1 inhibitor; Colorimetric interference counterscreen, malachite green absorbance 630 nm; apparent inhibition (interference), % at 20 µM; 2,500 tested, under 10 active;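 note: compounds added after enzyme reaction finished so only phosphate colour detection is probed; plate controls were DMSO wells with completed Scp-1 reaction for no effect and substrate wells lacking enzyme for full effect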
Scp1 DSF = validation of human Scp-1 inhibitors by thermal shift binding. shares compounds with Scp-1 inhibitor. Recombinant SCP1, Sypro Orange thermal shift Tm. 1,500 tested, 25% active. thermal shift relative to vanadate control, % at 40 µM;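 active = substances whose mean melting-temperature shift, as a percentage of the reference inhibitor's shift, reaches about 5.3%, limit read from the data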;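 note: 0% = Tm of DMSO wells and 100% = Tm with sodium orthovanadate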
* hit, by the source's call; nt = no result shown.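 Rule for the calls, unless noted: active = inhibition of at least 30% at 20 µM; inactive = the rest.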

SMILES	DNMT1 inh	SUMO1-SIM PPI	STEP block	Scp-1 inhibitor	LMPTP block	Scp-1 conf	Scp-1 MG ctr	others
Cc1cccc2nnc(-c3ccccc3)n12	2	12	4	-3	-2	nt	nt
CCOC(=O)c1cnc2nc(NCc3ccc(OC)c(OC)c3)[nH]n2c1=O	2	9	23	54*	11	31*	-8	Scp1 DSF=1
CCOC(=O)C1(Cc2ccccc2)C(=O)Nc2ccccc21 (stereo unspecified)	2	4	-1	-10	-1	nt	nt
CC1(C(=O)NS(=O)(=O)c2ccc(Cl)cc2)CCN1C(=O)Cc1ccc(Cl)cc1Cl (stereo unspecified)	3	7	2	nt	-2	nt	nt
O=C(NNC(=O)c1ccc(NC(=O)c2ccccc2)cc1)Nc1ccccc1	14	-1	6	51*	14	67*	-11	Scp1 DSF=-12
CC1CCCCN1C(=O)CSc1nnc(-c2ccccc2O)o1 (stereo unspecified)	-2	1	-1	-5	2	nt	nt
CC(C)CCn1c(N)c(S(=O)(=O)c2cccs2)c2nc3ccccc3nc21	-27	6	2	3	4	nt	nt
COc1cc(/C=C/c2cccc[n+]2C)ccc1OCC(=O)Nc1cccc(Cl)c1	-2	-27	0	70*	2	32*	-6	Scp1 DSF=-6
CSCC[C@H](NC(=O)c1cccc(S(=O)(=O)N2CCCCC2)c1)c1nc2ccccc2[nH]1	2	-1	0	59*	-1	3	-5
O=[N+]([O-])c1ccc2cc[nH]c2c1	34	1	2	61*	6	25	-4
CC(=O)OCC(=O)Nc1ccc([N+](=O)[O-])cc1Cl	2	-24	2	-15	-2	nt	nt
Cc1cc(C)c(S(C)(=O)=O)c(N(C)NC(=O)c2c(F)cccc2F)n1	-4	0	0	68*	-1	-15	-11
COc1cccc(C2c3c(-c4ccccc4)n[nH]c3C(=O)N2c2ccc(C(=O)O)cc2)c1 (stereo unspecified)	2	10	3	53*	-1	52*	-21	Scp1 DSF=24*
CC(=O)Nc1ccc2c(O)cc(S(=O)(=O)O)cc2c1	28	7	23	59*	31	46*	-14	Scp1 DSF=0
O=C(NCc1ccon1)c1ccc(OC2CCN(CCc3ccccc3)CC2)cc1	-2	2	-2	1	1	nt	nt
O=C(N/N=C/c1ccncc1)c1ccc(NC(=O)c2ccc(Cl)cc2)cc1	1	-1	21	64*	11	26	-10
COc1ccc2c(c1)[N+](C)(C)C(C)(C)C=C2C	-4	1	-2	93*	-2	86*	-12	Scp1 DSF=-21
O=C(NCc1ccco1)c1ccc2c(=O)n(Cc3ccco3)c(SCC(=O)N3CCCC3)nc2c1	30	18	4	101*	9	70*	-13	Scp1 DSF=-22
Cc1ccc(Cn2cc(CN3CC(N4CCN(Cc5ccccc5F)CC4)CS3(=O)=O)nn2)cc1 (stereo unspecified)	nt	-5	nt	nt	-1	nt	nt
CCN(CC)S(=O)(=O)c1ccc(N2CCOCC2)c(NC(=O)c2c3c(nc4ccccc24)CCC3)c1	65*	-2	0	68*	10	48*	-13	Scp1 DSF=5
CS(=O)(=O)c1ccc(-c2sc3cc4c(cc3c2C(=O)NN2CCOCC2)OCO4)cc1	5	-18	-1	101*	-1	86*	-7	Scp1 DSF=-20
O=C(COC(=O)C1=Cc2ccccc2OC1)NCc1ccc(F)cc1	2	-8	-2	-5	-1	nt	nt
O=C1SC(SCc2ccccc2)=N/C1=C\c1ccc(C(=O)O)cc1	2	-1	4	17	1	nt	nt
CCn1c(SCC(=O)N2CCC(C)CC2)nc2c(c1=O)SCC2	3	-5	0	-7	0	nt	nt
C/C(=N\NS(=O)(=O)c1ccc(C)c([N+](=O)[O-])c1)c1cc2ccccc2o1	5	-2	0	4	1	nt	nt
SMILES	DNMT1 inh	SUMO1-SIM PPI	STEP block	Scp-1 inhibitor	LMPTP block	Scp-1 conf	Scp-1 MG ctr	others
CS(=O)(=O)N(CC(=O)N1CCCCCC1)c1ccc(Cl)cc1	-5	1	0	59*	-3	0	-5
COc1ccc(NC(=O)N(C)C[C@H]2Oc3ccc(NS(=O)(=O)c4c(C)noc4C)cc3C(=O)N([C@H](C)CO)C[C@@H]2C)cc1	12	2	-2	58*	-1	10	-17
Cc1cccc2sc(NC(=O)C3CCCO3)nc12 (stereo unspecified)	3	-4	-3	13	0	nt	nt
Fc1ccc(Nc2nc(NCc3cccs3)nc3ccsc23)cc1	-9	1	0	nt	28	nt	nt
N#CC1(NC(=O)CN2C(=O)NC(Cc3c[nH]c4ccccc34)C2=O)CCCCC1 (stereo unspecified)	-7	-1	-2	3	-1	nt	nt
O=c1cc(SCc2ccc(Cl)cc2Cl)nc[nH]1	2	1	0	-8	-3	nt	nt
Nc1nc(SCC(=O)N2N=C3/C(=C/c4ccco4)CCCC3C2c2ccco2)n[nH]1 (stereo unspecified)	17	-1	0	0	1	nt	nt
Cc1noc(C)c1CCC(=O)NC1CCCN(Cc2ccc(Cl)cc2)C1 (stereo unspecified)	4	0	0	5	-1	nt	nt
CCOc1cccc(NC(=O)CSc2sc3c(O)cc(=O)[nH]c3c2C#N)c1	4	2	5	-1	4	nt	nt
COc1cccc(CC(NC(C)=O)C(=O)NC2CCN(c3nc(C)cc(C)c3C#N)CC2)c1OC (stereo unspecified)	-5	-1	-4	8	0	nt	nt
Cc1nc(NC(=O)c2cnccn2)ccc1Br	5	1	-1	-2	-1	nt	nt
O=C(CNS(=O)(=O)c1ccccc1)Nc1ccccc1Br	1	2	-4	50*	0	-16	-17
C/C(=N\Nc1ccc(Cl)c(C(=O)O)c1)c1cccs1	13	15	2	42	-1	nt	nt
Cn1c(SCC(=O)N/N=C/C=C\c2ccco2)nc2ccccc21	54*	16	6	84*	26	62*	-12	Scp1 DSF=0
CCCCN1C(=O)C(=O)N(CC(=O)c2cc(C)n(C3CC3)c2C)C1=O	-1	-12	-1	-10	0	nt	nt
Cc1c(CC(=O)N[C@@H](CCCNC(N)=O)C(=O)O)c(=O)oc2cc3oc4c(c3cc12)CCCC4	0	2	1	nt	-1	nt	nt
